From ChEMBL document CHEMBL1811828, “LuxR dependent quorum sensing inhibition by N,N'-disubstituted imidazolium salts” (Bioorg Med Chem, 2011)
Activity calls are given as the source filed them. The calls are words filed in the database; no cut-off is given here.

What was measured:
Type in all cases: functional
[1] = target: T1, Transcriptional activator protein LuxR (Aliivibrio fischeri, UniProt P12746); assay: Antagonist activity at Vibrio fischeri LuxR assessed as inhibition of 3-oxo-C6-HSL-induced quorum sensing activation mediated bioluminescence
T1 sequence (P12746 whole entry): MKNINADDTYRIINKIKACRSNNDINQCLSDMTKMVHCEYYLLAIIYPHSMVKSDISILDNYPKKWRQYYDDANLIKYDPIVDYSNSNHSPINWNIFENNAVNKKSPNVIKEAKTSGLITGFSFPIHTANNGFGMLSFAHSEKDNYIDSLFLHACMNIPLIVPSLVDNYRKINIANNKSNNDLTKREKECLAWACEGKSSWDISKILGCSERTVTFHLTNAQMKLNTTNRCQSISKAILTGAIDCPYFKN
In short: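 Bioluminescence induced with 200 nM 3-oxo-C6-HSL, with test compounds added. IC50 is the concentration that halves the induced light intensity. Values are means of three experiments with standard deviation.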

[2] = target: T2, Transcriptional activator protein LuxR (Aliivibrio fischeri) (UniProt P12746); assay: Agonist activity at Vibrio fischeri LuxR assessed as activation of quorum sensing activation mediated bioluminescence
T2 sequence (whole entry): T1 sequence (P12746 whole entry)

Aliivibrio fischeri = assay: Antimicrobial activity against Vibrio fischeri incubated overnight at 37 degC by disc diffusion assay
In short: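 Disk diffusion susceptibility assay following CLSI guidelines, with a kanamycin control disk. Compounds were tested at 20 μM, 200 μM, 2 mM and 20 mM. Inhibition zones were measured after overnight incubation at 37 °C, and the MIC was taken from these tested levels.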

SMILES | IC50 ([1]; read-out: IC50) | Activity [2] | MIC (Aliivibrio fischeri) | IC50 [1]
CCCCCCCCn1cc[n+](C2CCCC2)c1 | 68 µM | inactive | – | –
CCCCCCCCCCCCn1cc[n+](C(c2ccccc2)c2ccccc2)c1 | 6.1 µM | inactive | 200 µM | –
CCCCCCCCCCn1cc[n+](C2CCCC2)c1 | 33 µM | inactive | – | –
CCCCCCCCCCCCn1cc[n+](C(c2ccc(Cl)cc2Cl)c2ccc(Cl)cc2Cl)c1 | 6.5 µM | inactive | – | –
CCCCCCCCCCn1cc[n+](C(c2ccc(Cl)cc2)c2ccc(Cl)cc2)c1 | 5.8 µM | inactive | – | –
CCCCCCCCCCn1cc[n+](C2c3ccccc3-c3ccccc32)c1 | 4 µM | inactive | – | –
CCCCCCCCCCn1cc[n+](C(c2ccccc2)c2ccccc2)c1 | 18 µM | inactive | – | –
CCCCCCCCCCCCCCn1cc[n+](C2c3ccccc3-c3ccccc32)c1 | 2.7 µM | inactive | – | –
CCCCCCCCCCCCCCCCn1cc[n+](C2c3ccccc3-c3ccccc32)c1 | 14.7 µM | inactive | – | –
CCCCCCCCCCCCCCn1cc[n+](C(c2ccc(Cl)cc2)c2ccc(Cl)cc2)c1 | 75 µM | inactive | – | –
CCCCCCCCCCCCn1cc[n+](C2c3ccccc3-c3ccccc32)c1 | 1.4 µM | inactive | 200 µM | –
CCCCCCn1cc[n+](C(c2ccccc2)c2ccccc2)c1 | 153 µM | inactive | – | –
CCCCCCn1cc[n+](C(c2ccc(Cl)cc2Cl)c2ccc(Cl)cc2Cl)c1 | 52 µM | inactive | – | –
CCCCCCCCCCCCCCCCn1cc[n+](C2CCCC2)c1 | 5.3 µM | inactive | – | –
CCCCCCCCn1cc[n+](C(c2ccc(Cl)cc2)c2ccc(Cl)cc2)c1 | 9.8 µM | inactive | – | –
CCCCn1cc[n+](C(c2ccccc2)c2ccccc2)c1.[Br-] | – | inactive | – | Not Active
CCCCCCCCCCCCCCCCCCn1cc[n+](C(c2ccc(Cl)cc2Cl)c2ccc(Cl)cc2Cl)c1.[Br-] | – | inactive | – | Not Active
CCCCCCCCCCn1cc[n+](C(c2ccc(Cl)cc2Cl)c2ccc(Cl)cc2Cl)c1 | 4.9 µM | inactive | – | –
CCCCCCCCCCCCn1cc[n+](C2CCCC2)c1 | 11 µM | inactive | – | –
CCCCCCCCn1cc[n+](C(c2ccccc2)c2ccccc2)c1 | 76 µM | inactive | – | –
CCCCCCCCCCCCCCn1cc[n+](C(c2ccc(Cl)cc2Cl)c2ccc(Cl)cc2Cl)c1.[Br-] | – | inactive | – | Not Active
CCCCCCCCCCCCn1cc[n+](C(c2ccc(Cl)cc2)c2ccc(Cl)cc2)c1 | 6.2 µM | inactive | – | –
CCCCCCCCCCCCCCCCCCn1cc[n+](C2CCCC2)c1 | 86 µM | inactive | – | –
CCCCCCCCCCCCCCn1cc[n+](C2CCCC2)c1 | 3.4 µM | inactive | 200 µM | –
CCCCCCn1cc[n+](C(c2ccc(Cl)cc2)c2ccc(Cl)cc2)c1 | 63 µM | inactive | – | –
CCCCCCCCn1cc[n+](C(c2ccc(Cl)cc2Cl)c2ccc(Cl)cc2Cl)c1 | 8.9 µM | inactive | – | –
CCCCCCCCCCCCCCCCCCn1cc[n+](C(c2ccc(Cl)cc2)c2ccc(Cl)cc2)c1.[Br-] | – | inactive | – | Not Active
CCCCCCCCCCCCCCn1cc[n+](C(c2ccccc2)c2ccccc2)c1 | 5.2 µM | inactive | – | –
CCCCCCCCn1cc[n+](C2c3ccccc3-c3ccccc32)c1 | 35 µM | inactive | – | –
CCCCCCCCCCCCCCCCn1cc[n+](C(c2ccccc2)c2ccccc2)c1 | 7.3 µM | inactive | – | –
